Assay results: PubChem BioAssay AID624400 (The Scripps Research Institute Molecular Screening Center, 2012)

tested on: aryl hydrocarbon receptor (Cavia porcellus); assay: competitors of radiolabeled TCDD at AHR – cell lysate, guinea pig liver cytosol, radiometric, set 2, counter-screen for AHR activator project, late-stage follow-up (AID 624400); conditions: [3H]TCDD binding, hydroxyapatite, at 10 µM, stronger effect = higher value
Summary of the method: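 System: guinea pig hepatic cytosol with AHR; Amount: cytosol diluted to 2 mg protein per mL; Probe or stimulus: [3H]TCDD radioligand at 2 nM final; Replication: triplicate; Measured by: scintillation counting of hydroxyapatite-captured radioligand; Compound dosing: 10 µM single dose, 2% DMSO; Timing: 1 h binding incubation at room temperature; Medium: HEDG buffer, pH 7.5.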

Row | inhibition | SMILES
1 | 34.8% | Cc1ccc(-c2cc(-c3cccc(F)c3)n[nH]2)c(O)c1
2 | 19.8% | Cc1ccc(-c2cc(-c3ccc(F)cc3)n[nH]2)c(O)c1
3 | 61.7% | Cc1ccc(-c2cc(-c3ccc(Cl)cc3)n[nH]2)c(O)c1
